Assay outcomes (PubChem)
Shown are actives, neighbours in structure and some others; about 2.7% of the full set was active somewhere.
OXTR ag: human OXTR agonists, primary screen, fluorescence, CHO-OTR cells, Fluo-8 calcium; Oxytocin receptor (Homo sapiens), P30559; Fluo-8 calcium fluorescence; normalized: DMSO 0%, oxytocin 100%; activation, % at 3 µM; hit rate 0.32% among 320,000; AID 2435, 2010;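 active = activation above the mean of all tested compounds plus 3 SD, cutoff set per screening run, cut at about 20% in these data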;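 note: peak over basal fluorescence ratio from a 100 s FLIPR kinetic read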
OXTR potentiate: human OXTR potentiators, primary screen, fluorescence, CHO-OTR cells, Fluo-8 calcium; Oxytocin receptor (Homo sapiens), P30559; Fluo-8 calcium fluorescence, potentiator mode; 0% = oxytocin EC15, 100% = EC100; activation, % at 3 µM; hit rate 0.061% among 320,000; AID 2445, 2010;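 active = activation above that plate's cutoff, the mean activation of tested compounds plus 3 SD, cut at about 6.6% in these data, passing the limit was not always enough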;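 note: 100% uses oxytocin at 75 nM as the full agonist control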
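assay system = CHO-OTR cells, human receptor | schedule = compound 6 min at room temperature before oxytocin, 100 s read | detection = Fluo-8 intracellular calcium fluorescence, ex 470-495, em 515-575 nm | evaluation = normalized max/min fluorescence ratio, % activation | control set = EC15 oxytocin alone as 0%, 75 nM oxytocin (EC100) as 100%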
OX1R antag-1: antagonists of human orexin 1 receptor (OX1R); OX1R-expressing cells, FRET antagonist read-out; Orexin/Hypocretin receptor type 1 (Homo sapiens), O43613; hit rate 1.8% among 330,000; inhibition, % at 6.6 µM; in the data active = inhibition mostly above about 38%, no sharp cut-off; inactive = mostly below about 40%;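 note: 0% = agonist challenge alone and 100% = reference antagonist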
Target sequence (O43613 whole entry, looked up): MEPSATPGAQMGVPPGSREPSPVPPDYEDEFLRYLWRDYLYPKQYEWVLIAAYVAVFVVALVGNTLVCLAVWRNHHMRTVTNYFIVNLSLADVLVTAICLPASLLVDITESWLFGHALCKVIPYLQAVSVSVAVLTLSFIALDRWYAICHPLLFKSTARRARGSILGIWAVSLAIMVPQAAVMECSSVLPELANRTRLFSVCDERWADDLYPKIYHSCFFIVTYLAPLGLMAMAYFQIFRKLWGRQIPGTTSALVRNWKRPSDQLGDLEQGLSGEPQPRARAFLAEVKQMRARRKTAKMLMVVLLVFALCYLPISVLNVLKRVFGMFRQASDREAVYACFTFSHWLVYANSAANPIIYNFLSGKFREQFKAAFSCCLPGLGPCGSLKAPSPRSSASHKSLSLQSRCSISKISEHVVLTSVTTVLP
V1R ag counter: agonists of human V1a receptor, primary screen, counter-screen for OXTR agonist project, fluorescence, CHO-V1R cells; Vasopressin V1a receptor (Homo sapiens), P37288; hit rate 0.25% among 320,000; activation, % at 3 µM; Fluo-8 calcium fluorescence, agonist mode; 0% DMSO, 100% 3 nM vasopressin;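 active = activation above the mean activation of all tested compounds plus 3 SD, per screening run, cut at about 20% in these data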;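 note: signal is peak over basal fluorescence ratio across a 100 second FLIPR read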
CHO parental Ca: ATP-evoked calcium signal inhibitors, parental CHO, primary screen, counter-screen for OX1R antagonist project, cell-based, fluorescence, Fluo-8 calcium dye. AID 463079, 2010. hit rate 0.63% among 330,000. parental CHO-K1, ATP-induced calcium, Fluo-8 fluorescence. inhibition, % at 5.6 µM;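 active = inhibition above that plate's mean sample inhibition plus 3 SD, cut at about 26% in these data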;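 note: 0% = ATP-challenged DMSO wells and 100% = DMSO wells without ATP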
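Material: Parental CHO cells | Reagent: ATP | Compound dosing: Single nominal dose of 5.6 µM per compound | Detection: Intracellular calcium via Fluo-8 no-wash fluorescent dye | Read-out: % inhibition of ATP-induced calcium mobilization | Benchmarks: Low control ATP plus DMSO, high control DMSO only | Replicates: Singlicate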
OX1R antag-2: OX1R (HCRTR1) antagonists, primary screen, fluorescence, CHO/OX1R cells, Fluo-8 calcium, orexin A | Orexin/Hypocretin receptor type 1 (Homo sapiens), O43613 | Fluo-8 calcium fluorescence | inhibition, % at 5 µM | hit rate 0.43% among 330,000;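 active = inhibition above its plate's threshold, mean inhibition of all tested compounds on the plate plus 3 SD, cut at about 37% in these data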;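 note: 0% = orexin A challenge wells and 100% = SB-334867-A antagonist wells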
An asterisk follows results filed as active.

SMILES	OXTR ag	OXTR potentiate	OX1R antag-1	V1R ag counter	CHO parental Ca	OX1R antag-2
Cc1cccn2c(=O)c3cc(C(=O)NCCc4ccccc4)c(=N)n(Cc4ccco4)c3nc12	-1	-7	14	-1	-9	-27
CCn1c(SCC(=O)c2cc(C)n(CC3CCCO3)c2C)nc2ccccc21 (centres undefined)	-2	-1	77*	-1	-8	-21
Cc1ccc(N(CC(=O)NC(C)c2ccccc2)S(=O)(=O)c2c(C)noc2C)cc1 (centres undefined)	-3	-6	52*	0	-20	14
CCCN1C=CC(=C/C=C(\C#N)C(=O)OCC)C=C1	62*	-15	73*	49*	33*	36
Cc1cc(C)nc(/N=C(\N)Nc2ccc(OCCC(C)C)cc2)n1	50*	-25	5	48*	68*	94*
O=[N+]([O-])c1nn(-c2ccc3c(c2)OCCO3)n(O)c1=NCCCO	-1	-3	74*	0	5	-19
CC(C(=O)Nc1ccc2c(c1)OCCO2)c1ccc([N+](=O)[O-])cc1 (centres undefined)	44*	-21	3	43*	31*	25
COc1ccc(C)cc1NC(=O)CNC(C)C(=O)Nc1cc(Cl)ccc1Cl (centres undefined)	2	-7	18	1	-21	-36
CS(=O)(=O)c1sc(C#N)c2c1C(=O)CC(c1ccccc1)C2 (centres undefined)	1	-17	46*	2	53*	92*
O=[N+]([O-])c1ccc(S(=O)(=O)NCCCc2ccccc2)cc1	-2	-7	0	0	-16	-20
Cc1cc(NC(=O)C(C)SCC(=O)Nc2ccc(Br)cc2Br)no1 (centres undefined)	-2	4	9	5	-7	-10
COc1cccc(-c2c(-c3cc(OC)cc(OC)c3)n(C)c3ccc(-c4cccc5[nH]ccc45)cc23)c1	0	-6	7	0	-10	0
COc1ccc(-[n+]2c(C)cc(/C=C3\Sc4ccccc4N3C)cc2C)cc1	15	-20	56*	13	46*	31
CCN1/C(=C/C(C)=C/c2sc3ccccc3[n+]2CC)Sc2ccccc21	18	-13	63*	15	87*	95*
Cc1ccc(C)c(N2CCN(C(=O)CCS(=O)(=O)c3ccc4c(c3)oc(=O)n4C)CC2)c1	5	-3	10	7	-6	-17
CCOC(=O)[C@H]1[C@H]2COc3cc(OC)ccc3[C@@H]2N2C(=O)c3cc(F)ccc3NC(=O)[C@@]12C	-1	2	11	-1	-29	-24
COc1ccccc1C(=O)NCC(=O)OCCCOC(=O)CNC(=O)c1ccccc1OC	0	3	13	1	3	-25
CC(C)OCCCn1c(=NC(=O)c2ccncc2)c(C#N)cc2c(=O)n3ccccc3nc21	0	-4	52*	0	-12	-22
O=C(NCCOC(=O)c1ccccc1)c1ccccc1	1	-3	3	5	-22	-3
COc1ccc(-c2nc3ccccc3c(=O)[nH]2)cc1	1	2	7	0	3	-1
CN(Cc1ccc(Cl)cc1)C(=O)c1ccc(S(=O)(=O)NCc2ccco2)cc1	8	-9	34*	7	-8	9
N=c1oc2cc(O)ccc2cc1C(=O)Nc1ccc(F)cc1	7	-15	3	1	-3	-13
Cc1noc(C)c1NC(=O)N(C)C[C@H]1Oc2ccc(NC(=O)Nc3ccc4c(c3)OCO4)cc2C(=O)N([C@H](C)CO)C[C@@H]1C	2	0	13	1	1	11
CCC1CCCCN1S(=O)(=O)c1ccc(C(=O)Nc2nnc(C3CC3)o2)cc1 (centres undefined)	-1	-7	21	-1	-17	-28
Cn1c(=O)c2c(ncn2CC(=O)Nc2nc(-c3ccc(F)c(F)c3)cs2)n(C)c1=O	2	2	12	2	99*	-13
SMILES	OXTR ag	OXTR potentiate	OX1R antag-1	V1R ag counter	CHO parental Ca	OX1R antag-2
CC1CCCN(c2cc(N(C)CCO)c([N+](=O)[O-])c3nonc23)C1 (centres undefined)	0	-2	48*	0	9	-8
COc1ccc(S(=O)(=O)N2CCOCC2)cc1NC(=O)c1sccc1C	-2	-3	0	1	-19	-5
O=C1C(C=Nc2ccccc2O)=C(O)c2ccccc21	2	-3	59*	2	-17	6
CCn1c(N2CCN(C(=S)NCC(C)C)CC2)nc2ccccc21	6	-3	0	2	-7	-12
COc1ccc(CCNC(=O)c2cc(-c3ccncc3)nc3c(Cl)cccc23)cc1OC	-2	-16	39	0	-36	-33
S=c1[nH]nc(-c2ccncc2)n1/N=C/C(Cl)=C\c1ccccc1	8	14	42*	7	-19	-28
COc1ccccc1-c1cc(C(=O)NC2CCN(C)CC2)c2ccc(Cl)c(C)c2n1	20*	-3	3	12	7	4
C[C@@H]1CN([C@H](C)CO)C(=O)c2cc(NC(=O)c3ccncc3)ccc2O[C@@H]1CN(C)C(=O)Nc1ccccc1	8	-4	15	2	-3	4
CC(=O)c1ccc(N2CCN(S(=O)(=O)c3ccc4c(c3)CC(C)N4C(C)=O)CC2)cc1 (centres undefined)	12	-14	25	8	30	42*
CC[n+]1c(/C=C/Nc2ccccc2)sc2ccccc21	1	-3	20	0	0	-21
O=C(Nc1ccc(Cl)cc1)NC1CCCCC1Cc1ccco1 (centres undefined)	1	-10	47*	2	14	-2
O=C(Nc1cccc2cccnc12)c1ccc2c(c1)OCCO2	-1	-5	67*	-1	-10	11
COc1ccc(N(CC(=O)N2CCc3ccccc3C2)S(C)(=O)=O)cc1	0	-5	1	1	-13	-14
O=C(Nc1cccc(-c2cn3ccccc3n2)c1)c1cccc(Cl)c1	-2	-10	93*	2	73*	82*
COc1ccc([N+](=O)[O-])cc1C(=O)C(=O)c1ccccc1	-1	-8	12	0	-10	-30
CN(Cc1nc2ccccc2c(=O)[nH]1)C(=O)c1ccccc1OCc1ccc(Cl)cc1	-2	-2	56*	1	-25	27
CCSc1nsc(NC(=O)Nc2ccc(F)cc2F)n1	17	-8	43*	11	74*	15
O=[N+]([O-])c1ccc(S(=O)(=O)CC(CN2CCOCC2)N2CCOCC2)cc1 (centres undefined)	0	-9	49*	0	-12	0
S=C(NCc1cccs1)Nc1cc(Cl)cc(Cl)c1	8	-17	25	13	39*	14
